Results as given in paper PMC4207553 (Journal of Medicinal Chemistry, 2014).
Marks after values point to notes of the source that are not given here.

Columns and labels:
[1] = target: hERG (Homo sapiens, UniProt Q12809); experiment: hERG binding assay, [3H]astemizole displacement; conditions: 10 μM, assay run by Ricera under identical conditions
Procedure, shortened: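 Single-point radioligand displacement at 10 μM of test compound. The result is expressed as percent displacement relative to control. The run was made at a second contract laboratory under conditions identical to the first laboratory's assay.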

[2] = Microsomal stability, mouse microsomes; assay type: in vitro ADME; conditions: % remaining at 1 h
[3] = test system: P. falciparum Dd2; experiment: P. falciparum asexual blood-stage growth inhibition; assay type: cell-based; conditions: relative to compound 2
[4] = Metabolite identification study in mouse liver microsomes; assay type: in vitro ADME; conditions: via N-demethylation at R1, hydroxylation, and combined events

Sequence of hERG (Q12809 whole entry): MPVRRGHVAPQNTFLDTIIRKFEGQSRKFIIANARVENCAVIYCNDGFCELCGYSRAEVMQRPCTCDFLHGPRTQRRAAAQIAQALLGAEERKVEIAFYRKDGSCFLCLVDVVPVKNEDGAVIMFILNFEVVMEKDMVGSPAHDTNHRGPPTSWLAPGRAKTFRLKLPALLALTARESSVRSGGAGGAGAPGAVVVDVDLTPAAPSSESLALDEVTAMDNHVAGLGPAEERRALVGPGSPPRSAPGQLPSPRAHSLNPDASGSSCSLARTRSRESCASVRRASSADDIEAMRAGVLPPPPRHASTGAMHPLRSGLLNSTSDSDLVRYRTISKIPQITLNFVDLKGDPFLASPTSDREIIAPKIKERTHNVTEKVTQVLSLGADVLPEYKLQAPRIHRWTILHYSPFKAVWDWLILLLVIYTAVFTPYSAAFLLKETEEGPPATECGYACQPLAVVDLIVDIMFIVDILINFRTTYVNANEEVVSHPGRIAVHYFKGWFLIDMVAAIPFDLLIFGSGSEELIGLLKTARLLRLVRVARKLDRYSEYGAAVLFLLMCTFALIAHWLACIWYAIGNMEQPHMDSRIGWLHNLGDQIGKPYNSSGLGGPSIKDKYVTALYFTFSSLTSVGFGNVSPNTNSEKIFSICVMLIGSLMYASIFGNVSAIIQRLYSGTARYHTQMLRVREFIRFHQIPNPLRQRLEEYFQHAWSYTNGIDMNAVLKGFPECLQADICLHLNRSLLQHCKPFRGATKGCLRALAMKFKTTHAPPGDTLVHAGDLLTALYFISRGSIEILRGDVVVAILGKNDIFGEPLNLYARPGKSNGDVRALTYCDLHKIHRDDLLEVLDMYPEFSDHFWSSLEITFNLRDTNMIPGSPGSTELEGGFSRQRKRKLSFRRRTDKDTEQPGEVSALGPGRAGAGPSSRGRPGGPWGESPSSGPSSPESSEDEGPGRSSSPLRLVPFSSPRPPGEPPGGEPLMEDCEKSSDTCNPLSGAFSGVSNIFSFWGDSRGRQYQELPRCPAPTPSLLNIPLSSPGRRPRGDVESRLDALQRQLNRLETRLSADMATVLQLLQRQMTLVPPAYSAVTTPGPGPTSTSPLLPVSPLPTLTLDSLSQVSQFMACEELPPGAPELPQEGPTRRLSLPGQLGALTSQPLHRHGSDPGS

Compound | Microsome Stability [2] [% remaining] | other results
C[C@@H]1CN([C@@H](C)CN(C)C)C(=O)c2cc(NC(=O)Nc3ccccc3)ccc2O[C@@H](C)CCCCO[C@H]1CN(C)S(=O)(=O)c1ccc(F)cc1 [Compound 2] |  | hERG, % displacement control [1]: 95^b %
C[C@@H]1CN([C@@H](C)CN(C)C)C(=O)c2cc(NC(=O)Nc3ccc(F)cc3)ccc2O[C@@H](C)CCCCO[C@H]1CN(C)S(=O)(=O)c1ccc(F)cc1 [Compound 3] | <5 | 
C[C@@H]1CN([C@@H](C)CN(C)C)C(=O)c2cc(NC(=O)NC3COC3)ccc2O[C@@H](C)CCCCO[C@H]1CN(C)S(=O)(=O)c1ccc(F)cc1 [Compound 4] | 8 | fold less potent than 2 (Dd2 GI50) [3]: approximately 60 fold
Cc1noc(C)c1NC(=O)Nc1ccc2c(c1)C(=O)N([C@@H](C)CN(C)C)C[C@@H](C)[C@H](CN(C)S(=O)(=O)c1ccc(F)cc1)OCCCC[C@H](C)O2 [Compound 5] | 8 | metabolism in mouse liver microsomes [4]: extensively metabolized
CNC[C@H](C)N1C[C@@H](C)[C@H](CN(C)S(=O)(=O)c2ccc(F)cc2)OCCCC[C@H](C)Oc2ccc(NC(=O)Nc3c(C)noc3C)cc2C1=O [Compound 6] | 51 | metabolism in mouse liver microsomes [4]: extensively metabolized
CCN(CC)C[C@H](C)N1C[C@@H](C)[C@H](CN(C)S(=O)(=O)c2ccc(F)cc2)OCCCC[C@H](C)Oc2ccc(NC(=O)Nc3c(C)noc3C)cc2C1=O [Compound 9] | 5 | 
Cc1noc(C)c1NC(=O)Nc1ccc2c(c1)C(=O)N([C@@H](C)C[N+](C)(C)[O-])C[C@@H](C)[C@H](CN(C)S(=O)(=O)c1ccc(F)cc1)OCCCC[C@H](C)O2 [Compound 10] | 35 | 
Cc1noc(C)c1NC(=O)Nc1ccc2c(c1)C(=O)N([C@@H](C)CNCC(C)(C)C)C[C@@H](C)[C@H](CN(C)S(=O)(=O)c1ccc(F)cc1)OCCCC[C@H](C)O2 [Compound 11] | 5 | 
Cc1noc(C)c1NC(=O)Nc1ccc2c(c1)C(=O)N([C@@H](C)CNCC(F)(F)F)C[C@@H](C)[C@H](CN(C)S(=O)(=O)c1ccc(F)cc1)OCCCC[C@H](C)O2 [Compound 12] | <5 | 
Cc1noc(C)c1NC(=O)Nc1ccc2c(c1)C(=O)N([C@@H](C)CN1CCOCC1)C[C@@H](C)[C@H](CN(C)S(=O)(=O)c1ccc(F)cc1)OCCCC[C@H](C)O2 [Compound 13] | <5 | 
C[C@@H]1CN([C@@H](C)CN(C)C)C(=O)c2cccnc2O[C@@H](C)CCCCO[C@H]1CN(C)S(=O)(=O)c1ccc(F)cc1 [Compound 22] | <5 | 
CCN(CC)C[C@H](C)N1C[C@@H](C)[C@H](CN(C)S(=O)(=O)c2ccc(F)cc2)OCCCC[C@H](C)Oc2ncccc2C1=O [Compound 23] | <5 | 
CNC[C@H](C)N1C[C@@H](C)[C@H](CN(C)S(=O)(=O)c2ccc(F)cc2)OCCCCOc2ccc(NC(=O)Nc3c(C)noc3C)cc2C1=O [Compound 35] | 65 | 
Cc1noc(C)c1NC(=O)Nc1ccc2c(c1)C(=O)N([C@@H](C)CN(C)C)C[C@@H](C)[C@H](CN(C)S(=O)(=O)c1ccc(F)cc1)OCCCCO2 [Compound 36] | 15 | 
